Drawing on PubChem BioAssay, this text covers viability, differential viability (reversal) and inhibition for 13 molecules.

Activity calls are given as the source filed them.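 Rule for the calls, unless noted: active = viability at or below 10% of carrier control in both of two separate runs; inconclusive = viability at or below 10% in only one of the two runs; inactive = the rest.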

Test [1] in a line: SK-BR-3 cell growth inhibitors, pilot screen, 24 h, human (AID 572).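 Note: compound exposure lasted between 18 and 24 h rather than exactly 24 h; 100% = carrier-treated control wells.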 The settings on record: SK-BR-3 viability, CellTiter-Glo luminescence, at 10 µM, stronger effect = lower value.
Test [2] can be described thus: HUVEC growth inhibition – cell-based, human, primary screen (AID 575;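 active = viability at or below 30% in both replicate assays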;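 note: 100% = median of untreated cell wells with 0.1% DMSO on each plate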). The settings on record: HUVEC proliferation, CellTiter-Glo luminescence, 72 h; at 10 µM; stronger effect = lower value. In short, it runs like this: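 system = HUVEC primary cells | amount = 1250 cells/well | buffer or medium = supplemented EBM, 2% fetal bovine serum | dosing = single-point 10 µM, DMSO 0.1% final | times = 72 h compound incubation | detection = CTG luminescence | read-out = % viability relative to median vehicle-well signal on each plate | control set = vehicle and MePR control wells | format = collagen-coated 384-well format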
(In general: Cellular ATP, detected with luciferase, serves as a proxy for viable cell number.)

Test [3] can be described thus: growth inhibitors of H69AR lung tumor, primary screen, human, duplicate replicates (AID 580;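 active = viability at or under a set limit in both replicates, limit being median viability minus 3 SD, cut at about 48% in these data, passing the limit was not always enough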;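 note: 100% = mean luminescence of untreated wells and 0% = no signal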). The settings on record: H69AR lung tumor cells viability, ATP luminescence, 72 h; at 10 µM; stronger effect = lower value.
Test [4] in a line: reversal of MRP1-mediated doxorubicin resistance, pilot screen, H69AR cells, doxorubicin co-treatment (AID 601;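 active = viability loss from added drug above about 55%, and viability with drug at most 40%, in both replicates, limit read from the data, passing the limit was not always enough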). The settings on record: CellTiter-Glo, 72 h, at 10 µM; for differential viability (reversal): stronger effect = higher value.
Test [5] is described as follows: 384-well plate pilot, post-Golgi transport modulator project, inhibition of yeast transport mutant growth (AID 636; in the data active = inhibition above about 31%). The note with it: absorbance 615 nm, about 18 h, stronger effect = higher value.
A short description of test [6]: growth suppression of yeast trafficking mutant, preliminary HTS, modulators of trafficking downstream of Golgi apparatus project, 1536-format plate, OD 615 nm (AID 637; in the data active = inhibition above about 30%). The settings on record: yeast transport mutant growth, absorbance 615 nm, 18 h; stronger effect = higher value.
The mark [7] stands for this setting: H69AR cells + 2 uM doxorubicin, measured here: viability with 2 uM doxorubicin, stronger effect = lower value.
Setting [8] is: H69AR cells, compound alone cytotoxicity.

Turning to `CCN(CC)C(=O)C1CCN(CC2CC=CCC2)CC1` (centres undefined), the viability in test [1] is 97% (inactive); in test [2], 109% (inactive); in test [3] it was 94.8% (inactive); in test [4] (setting [7]), 98.7%; in test [4] (setting [8]), 94.8%. The differential viability (reversal) in test [4] (H69AR cells + 2 uM doxorubicin) is -3.97% (inactive). Moreover, the inhibition in test [5] was -2.93% (inactive); in test [6] it was -2.91% (inactive).

With `c1cnc(NCCNc2ncccn2)nc1`, the viability was 98% (inactive) in test [1]; 112% (inactive) in test [2]; 99.8% (inactive) in test [3]; 89% in test [4] (setting [7]); 99.8% in test [4] (setting [8]). The differential viability (reversal) in test [4] (H69AR cells + 2 uM doxorubicin) was 10.7% (inactive). The inhibition in test [5] was -8.4% (inactive); in test [6], -3.82% (inactive).

With `O=C(CSc1n[nH]c(=O)[nH]c1=O)c1ccccc1`, the viability in test [1] was 110% (inactive); in test [2] it was 105% (inactive); in test [3], 101% (inactive); in test [4] (setting [7]), 97%; in test [4] (setting [8]), 101%. For the same molecule, the differential viability (reversal) in test [4] (H69AR cells + 2 uM doxorubicin) was 4.23% (inactive). Also, the inhibition in test [5] is -2.4% (inactive); in test [6], -3.82% (inactive).

With `Cc1oc2cc3c(C(=O)OCCN(C)C)c(C)oc3cc2c1C(=O)OCCN(C)C`, the viability in test [1] was 92.5% (inactive); in test [2] it was 72.2% (inactive); in test [3] it was 90.4% (inactive); in test [4] (setting [7]), 107%; in test [4] (setting [8]), 90.4%. Besides, the differential viability (reversal) in test [4] (H69AR cells + 2 uM doxorubicin) was -16.8% (inactive). In addition, the values for the inhibition in test [5] and in test [6] were -3.95% (inactive) and -10% (inactive), respectively.

Consider `COC(=O)c1ccccc1NC(=O)COc1ccc(S(=O)(=O)N2CCCC2)cc1C`, for which the viability was 90% (inactive) in test [1]; 87.1% (inactive) in test [2]; 74.4% (inactive) in test [3]; 66.4% in test [4] (setting [7]); 74.4% in test [4] (setting [8]). Further, the differential viability (reversal) in test [4] (H69AR cells + 2 uM doxorubicin) is 8.04% (inactive). In addition, the inhibition in test [5] is -3.03% (inactive); in test [6], 3.83% (inactive).

Regarding `O=C(CSc1nc(N2CCCCC2)nc(N2CCCCC2)n1)Nc1nccs1`, the viability is 123% (inactive) in test [1]; 85.4% (inactive) in test [2]; 77.3% (inactive) in test [3]; 72.5% in test [4] (setting [7]); 77.3% in test [4] (setting [8]). Further, the differential viability (reversal) in test [4] (H69AR cells + 2 uM doxorubicin) is 4.8% (inactive). Also, the inhibition in test [5] was -2.21% (inactive); in test [6], -7.21% (inactive).

With `COCCCN1C(=O)C(O)=C(C(C)=O)C1c1ccccn1` (centres undefined), the viability in test [1] is 106% (inactive); in test [2], 102% (inactive); in test [3], 86.6% (inactive); in test [4] (setting [7]), 85.9%; in test [4] (setting [8]), 86.6%. The differential viability (reversal) in test [4] (H69AR cells + 2 uM doxorubicin) was 0.675% (inactive). Besides, the inhibition in test [5] was -3.73% (inactive); in test [6], -1.45% (inactive).

Consider `CS(=O)(=O)N1CCc2cc(S(=O)(=O)Nc3ccc4oc5c(c4c3)CCCC5)ccc21`, for which the viability in test [1] was 76% (inactive); in test [2] it was 43.3% (inactive); in test [3], 88.9% (inactive); in test [4] (setting [7]), 103%; in test [4] (setting [8]), 88.9%. In test [4] (H69AR cells + 2 uM doxorubicin), the differential viability (reversal) is -13.8% (inactive). Further, the inhibition is -2.47% (inactive) in test [5] and 0% (inactive) in test [6].

Turning to `COc1ccccc1-n1cnc2cc(NS(=O)(=O)c3ccccc3)ccc21`, the viability in test [1] is 62% (inactive); in test [2], 101% (inactive); in test [3] it was 87.1% (inactive); in test [4] (setting [7]), 87.8%; in test [4] (setting [8]) it was 87.1%. In test [4] (H69AR cells + 2 uM doxorubicin), the differential viability (reversal) is -0.69% (inactive). Besides, the inhibition is -3.15% (inactive) in test [5] and -6.55% (inactive) in test [6].

Take `O=C1c2ccccc2S(=O)(=O)N1Cc1nnc(-c2ccccc2Br)o1`: the viability in test [1] is 88% (inactive); in test [2] it was 102% (inactive); in test [3], 95% (inactive); in test [4] (setting [7]) it was 78%; in test [4] (setting [8]), 95%. In addition, the differential viability (reversal) in test [4] (H69AR cells + 2 uM doxorubicin) was 17% (inactive). The results for the inhibition in test [5] and in test [6] were -5.62% (inactive) and 0.32% (inactive), respectively.

With `Cc1ccc(Nc2nc(Oc3ccc(=O)[nH]n3)nc(N(C)C)n2)cc1`, the viability in test [1] is 81% (inactive); in test [2], 101% (inactive); in test [3], 94% (inactive); in test [4] (setting [7]), 77.9%; in test [4] (setting [8]) it was 94%. Also, the differential viability (reversal) in test [4] (H69AR cells + 2 uM doxorubicin) was 16.1% (inactive). For the same molecule, the inhibition in test [5] was -3.7% (inactive); in test [6], 1.94% (inactive).

With `CCOC(=O)c1ccc(CNC(=O)C(Cc2c[nH]c3ccccc23)NC(C)=O)o1` (centres undefined), the viability in test [1] is 90% (inactive); in test [2] it was 90.3% (inactive); in test [3] it was 101% (inactive); in test [4] (setting [7]), 92.3%; in test [4] (setting [8]) it was 101%. In addition, in test [4] (H69AR cells + 2 uM doxorubicin), the differential viability (reversal) was 8.63% (inactive). In addition, the figures for the inhibition in test [5] and in test [6] were -6.99% (inactive) and 0.36% (inactive), respectively.

As for `CCCC(=O)Nc1cnc(NC(=O)c2cccc(F)c2)cc1C`, the viability in test [1] was 86% (inactive); in test [2], 90.3% (inactive); in test [3] it was 88.7% (inactive); in test [4] (setting [7]), 82.6%; in test [4] (setting [8]), 88.7%. Also, the differential viability (reversal) in test [4] (H69AR cells + 2 uM doxorubicin) is 6.15% (inactive). Also, the results for the inhibition in test [5] and in test [6] were 2.47% (inactive) and 2.95% (inactive), respectively.

A word on the viability: it is a read-out of living cells in per cent, often relative to untreated cells. Usually inhibition stands for the relative decrease from the control value, in per cent.
